# The source made the active and inactive calls. The rule behind the calls is not given here.
# Test system: Plasmodium falciparum
# Assay: Antiplasmodial activity against chloroquine-resistant Plasmodium falciparum Dd2 infected in human erythrocytes assessed as reduction in microbial growth after 72 hrs by SYBR green I staining based fluorescence assay
# Type: functional, organism-based
# Conditions: Dd2, Erythrocyte
# Summary of the method: (§1)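 SYBR Green I assay: twofold serial dilutions on P. falciparum cultures at 1% parasitemia, 1% hematocrit, 37 °C, 5% CO₂, 72 h, max 0.1% DMSO. DMSO and CQ as growth and inhibition controls. Plates frozen at −80 °C, thawed, lysed in Tris/saponin/EDTA/Triton buffer with 0.01% SYBR Green I, 1 h dark at room temperature. Fluorescence read at 485 ex/530 em. EC50 by nonlinear dose–response fit.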
row,Structure (SMILES),EC50 [nM]
1,COc1ccc(/C=C/c2cc(NCCN(C)C)c3cc(Cl)ccc3n2)cc1,34.8
2,COc1ccc2nc(/C=C/c3ccc(OC)c(OC)c3)cc(NCCN(C)C)c2c1,187
3,COc1ccc2nc(/C=C/c3cc(NCCN(C)C)c4cc(Cl)ccc4n3)ccc2c1,281
4,COc1ccc(/C=C/c2cc(NCCN(C)C)c3cc(F)ccc3n2)cc1OC,41.1
5,Clc1ccc2nc(/C=C/c3ccncc3)cc(N3CCCC3)c2c1,1180
6,Clc1ccc2nc(/C=C/c3ccccc3)cc(NCCN3CCCC3)c2c1,107
7,COc1ccc(/C=C/c2cc(NCCN(C)C)c3cc(F)ccc3n2)cc1,37.8
8,CN(C)CCNc1cc(/C=C/c2ccc([N+](=O)[O-])cc2)nc2ccc(Cl)cc12,28.7
9,Fc1cc(F)cc(/C=C/c2cc(NCCCCN3CCOCC3)c3cc(Cl)ccc3n2)c1,185
10,CN(C)CCNc1cc(/C=C/c2ccc(N(C)C)cc2)nc2ccc(Cl)cc12,88.3
11,CN(C)CCNc1cc(/C=C/c2cc3ccccc3[nH]2)nc2ccc(Cl)cc12,95.9
12,Fc1ccc(/C=C/c2cc(N3CCC(N4CCCCC4)CC3)c3cc(Cl)ccc3n2)cc1,487
13,CN(C)CCNc1cc(/C=C/c2ccccc2)nc2ccc(F)cc12,21
14,CN(C)CCCCNc1cc(/C=C/c2ccc([N+](=O)[O-])cc2)nc2ccc(Cl)cc12,52.5
15,Fc1ccc(/C=C/c2cc(N3CCOCC3)c3cc(Cl)ccc3n2)cc1,6750
16,Clc1ccc2nc(/C=C/c3ccncc3)cc(N3CCN(c4ccccn4)CC3)c2c1,2570
17,CN(C)CCNc1cc(/C=C/C2CCCCC2)nc2ccc(Cl)cc12,394
18,Fc1ccc(/C=C/c2cc(Nc3ccc(N4CCCCC4)cc3)c3cc(Cl)ccc3n2)cc1,667
19,Fc1cc(F)c(F)c(/C=C/c2cc(NCCCCN3CCOCC3)c3cc(Cl)ccc3n2)c1,588
20,Fc1ccc(/C=C/c2cc(NCCCCN3CCOCC3)c3cc(Cl)ccc3n2)cn1,54.6
21,Fc1cc(/C=C/c2cc(NCCCCN3CCOCC3)c3cc(Cl)ccc3n2)cc(F)c1F,130
22,Fc1ccc(/C=C/c2cc(N3CCCC3)c3cc(Cl)ccc3n2)cc1,428

row,Structure (SMILES),EC50 [nM]
1,COc1ccc2nc(/C=C/c3cccc([N+](=O)[O-])c3)cc(NCCN(C)C)c2c1,49.5
2,Cc1cc(NCCCCN(C)C)c2cc(Cl)ccc2n1,1240
3,CN(C)CCNc1cc(/C=C/c2cccnc2)nc2ccc(Cl)cc12,33.6
4,CN(C)CCNc1cc(/C=C/c2cccs2)nc2ccc(F)cc12,111
5,COc1ccc2nc(/C=C/c3ccc([N+](=O)[O-])cc3)cc(NCCN(C)C)c2c1,28.6
6,CN(C)CCNc1cc(/C=C/c2ccco2)nc2ccc(Cl)cc12,37
7,Fc1ccc(/C=C/c2cc(NCCCCN3CCOCC3)c3cc(Cl)ccc3n2)c(F)c1,72.6
8,Fc1ccc(/C=C/c2cc(N3CCN(c4ccccn4)CC3)c3cc(Cl)ccc3n2)cc1,3300
9,CN(C)CCNc1cc(/C=C/c2cccc3ccccc23)nc2ccc(Cl)cc12,373
10,COc1ccc2nc(CCc3ccncc3)cc(NCCN(C)C)c2c1,709
11,COc1ccc2nc(/C=C/c3ccncc3)cc(NCCN(C)C)c2c1,38.8
12,CN1CCN(CCNc2cc(/C=C/c3ccncc3)nc3ccc(Cl)cc23)CC1,53.3
13,Clc1ccc2nc(/C=C/c3ccncc3)cc(NCCN3CCOCC3)c2c1,137
14,CN1CCN(CCCCNc2cc(/C=C/c3ccccc3)nc3ccc(Cl)cc23)CC1,58.9
15,COc1ccc2nc(/C=C/c3cccs3)cc(NCCN(C)C)c2c1,80
16,FC(F)(F)c1cccc(/C=C/c2cc(NCCCCN3CCOCC3)c3cc(Cl)ccc3n2)c1,33.9
17,Clc1ccc2nc(/C=C/C=C/c3ccccc3)cc(NCCCCN3CCOCC3)c2c1,143
18,COc1ccc2nc(/C=C/c3ccccc3[N+](=O)[O-])cc(NCCN(C)C)c2c1,56.3
19,CN(C)CCNc1cc(/C=C/c2ccncc2)nc2ccc(F)cc12,36.1
20,CN(C)CCNc1cc(/C=C/c2ccc(F)cc2)nc2ccc(F)cc12,30.9
21,COc1ccc(/C=C/c2cc(NCCN(C)C)c3cc(Cl)ccc3n2)cc1OC,38.9
22,CN(C)CCNc1cc(/C=C/c2ccc([N+](=O)[O-])cc2)nc2ccccc12,47.9

# Test system: not listed separately
# Assay: Resistant index, ratio of EC50 for antiplasmodial activity against chloroquine-resistant Plasmodium falciparum Dd2 to antiplasmodial activity against chloroquine-sensitive Plasmodium falciparum 3D7
# Type: functional
# Conditions: not given
row,Structure (SMILES),Ratio EC50
1,COc1ccc2nc(/C=C/c3ccc(OC)c(OC)c3)cc(NCCN(C)C)c2c1,> 1.3
2,COc1ccc2nc(/C=C/c3cc(NCCN(C)C)c4cc(Cl)ccc4n3)ccc2c1,> 1.3
3,CN(C)CCNc1cc(/C=C/c2ccc(N(C)C)cc2)nc2ccc(Cl)cc12,> 1.3
4,CN(C)CCNc1cc(/C=C/c2cc3ccccc3[nH]2)nc2ccc(Cl)cc12,> 1.3
5,CN(C)CCNc1cc(/C=C/C2CCCCC2)nc2ccc(Cl)cc12,> 1.3
6,CN(C)CCNc1cc(/C=C/c2cccc3ccccc23)nc2ccc(Cl)cc12,> 1.3

# Test system: Plasmodium falciparum
# Assay: Antiplasmodial activity against chloroquine-sensitive Plasmodium falciparum 3D7 infected in human erythrocytes assessed as reduction in microbial growth after 72 hrs by SYBR green I staining based fluorescence assay
# Type: functional, organism-based
# Conditions: 3D7, Erythrocyte
# Summary of the method: as §1
row,Structure (SMILES),EC50 [nM]
1,Fc1ccc(/C=C/c2cc(N3CCC(N4CCCCC4)CC3)c3cc(Cl)ccc3n2)cc1,155
2,Clc1ccc2nc(/C=C/c3ccncc3)cc(N3CCN(c4ccccn4)CC3)c2c1,155
3,Fc1ccc(/C=C/c2cc(Nc3ccc(N4CCCCC4)cc3)c3cc(Cl)ccc3n2)cc1,155
4,Fc1ccc(/C=C/c2cc(N3CCN(c4ccccn4)CC3)c3cc(Cl)ccc3n2)cc1,155

# Same assay, conditions: Erythrocyte
row,Structure (SMILES),Activity
1,COc1ccc2nc(/C=C/c3ccc(OC)c(OC)c3)cc(NCCN(C)C)c2c1,Active
2,Fc1cc(F)c(F)c(/C=C/c2cc(NCCCCN3CCOCC3)c3cc(Cl)ccc3n2)c1,Active
3,Fc1ccc(/C=C/c2cc(NCCCCN3CCOCC3)c3cc(Cl)ccc3n2)cn1,Active

# Source: ChEMBL document CHEMBL4665829, “Synthesis, Structure-Activity Relationship, and Antimalarial Efficacy of 6-Chloro-2-arylvinylquinolines” (J Med Chem, 2020)
